Experimental data from different studies.
Compare with care: the assays were run in different laboratories.
Target: Histamine H3 receptor (HRH3, Homo sapiens, UniProt Q9Y5N1)

`CCN(Cc1ccccc1C(F)(F)F)C(=O)C1CCN(S(=O)(=O)c2ccc3[nH]ncc3c2)CC1` gave an inhibition of 6% (ligand displacement; radioligand; 10 µM).
The inhibition of `O=C(c1ccc(F)cc1)N(Cc1ccccc1)C1CCCCC1` is reported as 15% (cell-free assay; 10 µM).
`CC(=O)Nc1ncc(CN2CCC[C@H](Cc3cc(C)nc(C)c3)C2)s1` has an inhibition of 10.8% (ligand displacement; 10 µM).
`CN1CCN(CCCOc2ccc(=O)n(-c3ccc(Cl)c(Cl)c3)n2)CC1` has an inhibition of 38.2% (ligand displacement; 1 µM).
For `CCCNc1nc2ccccc2n1Cc1ccc(Cl)cc1`, the inhibition was -5.56% (ligand displacement; 10 µM).
`CCS(=O)(=O)c1cc2cc(C[C@](O)(CC(C)(C)c3ccc(F)cc3C(N)=O)C(F)(F)F)[nH]c2cn1` has an inhibition of 11.7% (ligand displacement; 10 µM).
`COc1ccc(-n2nc(OCCCN3CCCCC3)ccc2=O)cc1` gave an inhibition of 23.3% (ligand displacement; 1 µM).
`CCN(CC)c1ccc(C2Nc3ccc(C(=O)c4ccccc4)cc3NC3=C2C(=O)CC(C)(C)C3)cc1` (stereo not drawn) has an inhibition of 43% (ligand displacement; radioligand; 10 µM).
`N#Cc1cc(Cn2c(N3CCCC3)nc3ccccc32)ccc1F` has an inhibition of 1.97% (ligand displacement; 10 µM).
